# Measurements reported in ChEMBL document CHEMBL4813988, “Design and synthesis of N-(3-sulfamoylphenyl)amides as Trypanosoma brucei leucyl-tRNA synthetase inhibitors” (Eur J Med Chem, 2021).
# System: not listed separately
# Assay: Inhibition of Trypanosoma brucei LeuRS expressed in Escherichia coli BL21 (DE3)-RIPL cells preincubated for 20 mins in presence of [14C]leucine followed by incubation with ATP for 15 mins by liquid scintillation counting method
# Details: not given
row,SMILES,IC50 [µM]
1,CCCCOc1ccc(C(=O)Nc2cccc(S(=O)(=O)NC(=O)[C@@H](N)CC(C)C)c2)cc1,0.8
2,COc1cccc(-c2cccc(C(=O)Nc3cccc(S(=O)(=O)NC(=O)[C@@H](N)CC(C)C)c3)c2)c1,3.6
3,CC(C)C[C@H](N)C(=O)Nc1ccc(S(=O)(=O)NC(=O)[C@@H](N)CC(C)C)cc1,107
4,CC(C)C[C@H](N)C(=O)NS(=O)(=O)c1cccc(NC(=O)c2cccc([N+](=O)[O-])c2)c1,8.6
5,CC(C)C[C@H](N)C(=O)NS(=O)(=O)c1cccc(NC(=O)c2cccc(-c3ccccc3)c2)c1,3.6
6,CC(C)C[C@H](N)C(=O)NS(=O)(=O)c1cccc(NC(=O)c2ccc(Br)cc2)c1,5.2
7,CC(C)C[C@H](N)C(=O)NS(=O)(=O)c1cccc(NC(=O)c2ccc(F)cc2)c1,6.4
8,COc1cc(C(=O)Nc2cccc(S(=O)(=O)NC(=O)[C@@H](N)CC(C)C)c2)cc(OC)c1OC,1.48
9,CC(C)C[C@H](N)C(=O)NS(=O)(=O)c1ccc(NC(=O)c2ccccc2)cc1,96
10,CC(C)C[C@H](N)C(=O)NS(=O)(=O)c1ccc(NC(=O)c2ccc([N+](=O)[O-])cc2)cc1,32.7
11,CC(C)C[C@H](N)C(=O)NS(=O)(=O)c1cccc(NC(=O)c2ccc(Cl)cc2)c1,4.9
12,CC(C)C[C@H](N)C(=O)NS(=O)(=O)c1cccc(NC(=O)c2ccc(Oc3ccccc3)cc2)c1,1.3
13,CC(C)C[C@H](N)C(=O)NS(=O)(=O)c1ccc(NC(=O)c2cccc(Cl)c2)cc1,42.8
14,Cc1ccc(C(=O)Nc2ccc(S(=O)(=O)NC(=O)[C@@H](N)CC(C)C)cc2)cc1,39.1
15,CC(C)C[C@H](N)C(=O)NS(=O)(=O)c1ccc(NC(=O)c2ccc(Br)cc2)cc1,31.2
16,CC(C)C[C@H](N)C(=O)NS(=O)(=O)c1cccc(NC(=O)c2ccc(O)cc2)c1,0.3
17,CC(C)C[C@H](N)C(=O)NS(=O)(=O)c1ccc(NC(=O)c2ccc(Cl)cc2)cc1,116
18,COc1cccc(C(=O)Nc2cccc(S(=O)(=O)NC(=O)[C@@H](N)CC(C)C)c2)c1,2.4
19,CC(C)C[C@H](N)C(=O)NS(=O)(=O)c1cccc(NC(=O)c2ccc(OCc3ccccc3)cc2)c1,0.25

row,SMILES,IC50 [µM]
1,CC(C)C[C@H](N)C(=O)NS(=O)(=O)c1ccc(NC(=O)c2cccc([N+](=O)[O-])c2)cc1,> 1000
2,Cc1ccccc1C(=O)Nc1cccc(S(=O)(=O)NC(=O)[C@@H](N)CC(C)C)c1,14.3
3,CC(C)C[C@H](N)C(=O)NS(=O)(=O)c1cccc(NC(=O)c2ccc(OC(C)C)cc2)c1,3.9
4,CC(C)C[C@H](N)C(=O)NS(=O)(=O)c1cccc(NC(=O)c2ccccc2)c1,9.4
5,CC(C)C[C@H](N)C(=O)NS(=O)(=O)c1cccc(NC(=O)OCc2ccccc2)c1,4
6,COc1ccc(-c2cccc(C(=O)Nc3cccc(S(=O)(=O)NC(=O)[C@@H](N)CC(C)C)c3)c2)cc1,1.8
7,CC(C)C[C@H](N)C(=O)NS(=O)(=O)c1cccc(NC(=O)c2ccccc2[N+](=O)[O-])c1,11.5
8,NS(=O)(=O)c1ccc(NC(=S)NC(=O)COc2ccc(Br)cc2Cl)cc1,174
9,Cc1cccc(C(=O)Nc2ccc(S(=O)(=O)NC(=O)[C@@H](N)CC(C)C)cc2)c1,59.7
10,CCOc1ccc(C(=O)Nc2cccc(S(=O)(=O)NC(=O)[C@@H](N)CC(C)C)c2)cc1,0.5
11,CC(C)C[C@H](N)C(=O)NS(=O)(=O)c1cccc(NC(=O)c2ccc(-c3ccccc3)cc2)c1,5.8
12,CC(C)C[C@H](N)C(=O)NS(=O)(=O)c1cccc(NC(=O)c2cccc(Oc3ccccc3)c2)c1,8.6
13,Cc1ccc(C(=O)Nc2cccc(S(=O)(=O)NC(=O)[C@@H](N)CC(C)C)c2)cc1,14
14,CC(C)C[C@H](N)C(=O)NS(=O)(=O)c1cccc(NC(=O)c2cccs2)c1,6.2
15,CC(C)C[C@H](N)C(=O)NS(=O)(=O)c1cccc(NC(=O)c2ccc([N+](=O)[O-])cc2)c1,14.7
16,Cc1cccc(C(=O)Nc2cccc(S(=O)(=O)NC(=O)[C@@H](N)CC(C)C)c2)c1,9.5
17,COc1ccc(C(=O)Nc2cccc(S(=O)(=O)NC(=O)[C@@H](N)CC(C)C)c2)cc1OC,0.66
18,COc1ccc(C(=O)Nc2cccc(S(=O)(=O)NC(=O)[C@@H](N)CC(C)C)c2)cc1,0.24
19,CC(C)C[C@H](N)C(=O)NS(=O)(=O)c1cccc(NC(=O)c2ccco2)c1,3.7

# System: Trypanosoma brucei brucei
# Assay: Antitrypanosomal activity against bloodstream form of Trypanosoma brucei brucei 221 assessed as parasite growth inhibition incubated for 72 hrs by resazurin staining based assay
# Assay type: functional, organism-based
# Details: Trypanosoma brucei, 221, 72 h
# Outline: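 Trypanosomes kept in log phase in complete HMI-11 by subculture every 2-3 days, counted by hemocytometer, plated at final 1.0 × 10⁵/mL with serially DMSO-diluted compound (final 0.4% DMSO), triplicate wells. 72 h at 37 °C, 5% CO₂; resazurin added, further 5 h. Fluorescence ex 544/em 590 nm; triplicates averaged, IC₅₀ from sigmoidal dose-response fit.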
row,IC50,SMILES
1,69.8 µM,CC(C)C[C@H](N)C(=O)NS(=O)(=O)c1cccc(NC(=O)c2ccc(OCc3ccccc3)cc2)c1
2,7 ng/mL,Cc1ccc(C(=O)Nc2ccc(S(=O)(=O)O)c3cc(S(=O)(=O)O)cc(S(=O)(=O)O)c23)cc1NC(=O)c1cccc(NC(=O)Nc2cccc(C(=O)Nc3cc(C(=O)Nc4ccc(S(=O)(=O)O)c5cc(S(=O)(=O)O)cc(S(=O)(=O)O)c45)ccc3C)c2)c1 [SURAMIN]
3,9 ng/mL,N=C(N)c1ccc(OCCCCCOc2ccc(C(=N)N)cc2)cc1 [PENTAMIDINE]

# System: Trypanosoma brucei
# Assay: Potency index, ratio of IC50 of ZCL539 to IC50 of compound for inhibition of Trypanosoma brucei LeuRS expressed in Escherichia coli BL21 (DE3)-RIPL cells preincubated for 20 mins in presence of [14C]leucine followed by incubation with ATP for 15 mins by liquid scintillation counting method
# Details: time 35.0 min
row,SMILES,Ratio IC50
1,CC(C)C[C@H](N)C(=O)NS(=O)(=O)c1cccc(NC(=O)c2ccc(OCc3ccccc3)cc2)c1,700
2,COc1ccc(C(=O)Nc2cccc(S(=O)(=O)NC(=O)[C@@H](N)CC(C)C)c2)cc1,> 700
